Reference: ChEMBL document CHEMBL6127097, “Structure-Guided Discovery of cis-Hexahydro-pyrido-oxazinones as Reversible, Drug-like Monoacylglycerol Lipase Inhibitors” (J Med Chem, 2024)
Calls of active or inactive are those of the source.

Legend:
[1] = Free fraction in human plasma incubated for 5 hrs by equilibrium dialysis based LC-MS/MS analysis; assay type: ADME, cell-free
How it was run: (§1)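 Equilibrium dialysis across a 12–14 kDa cutoff membrane in a Teflon 96-well device. Pooled frozen plasma is adjusted to pH 7.4 and spiked at 1000 nM initial total, against Soerensen buffer pH 7.4. Incubation is 5 h at 37 °C, 5% CO2, with diazepam control in each well. %fu = 100 × buffer/matrix concentration after dialysis; recovery accepted at 80–120%.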

[2] = Chemical stability at pH 8 incubated for 2 hrs; assay type: physicochemical; details: buffer, pH 8, 2 h
How it was run: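 Compound was held in aqueous buffer at the stated pH for 2 h at 37 °C.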

[3] = Clearance in rat microsomes; assay type: ADME, Microsome
[4] = Clearance in human hepatocytes assessed per 10 million cells; assay type: ADME, cell-based, Hepatocyte; details: read-out: CLH
[5] = Plasma protein binding in human assessed as fraction unbound by equilibrium dialysis based LC-MS/MS method; assay type: ADME, cell-free; how it was run: as §1
[6] = Plasma protein binding in mouse assessed as fraction unbound by equilibrium dialysis based LC-MS/MS method; assay type: ADME, cell-free; how it was run: as §1
[7] = Plasma protein binding in rat assessed as fraction unbound by equilibrium dialysis based LC-MS/MS method; assay type: ADME, cell-free
[8] = Tmax in Wistar rat at 5 mg/kg, po measured upto 24 hrs by LC-MS/MS analysis; assay type: ADME, organism-based; details: in vivo
How it was run: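 Male Wistar rats, single dose. i.v. in NMP/0.9% NaCl 30:70; p.o. and i.p. in NMP/HPMC/diisooctyl sulfosuccinate 10:90; 3 per i.v./p.o. group, 6 i.p. K2EDTA plasma sampled 0.083–7 h, plus 24 h for i.v./p.o.; brain and CSF at 1, 2, 7 h (i.p. only). LC-MS/MS, noncompartmental analysis.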

[9] = AUClast in Wistar rat at 5 mg/kg, po measured upto 24 hrs by LC-MS/MS analysis; assay type: ADME, organism-based; details: in vivo
How it was run: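 Male Wistar rats (N = 3 per group) received a single dose. The i.v. dose was 1 mg/kg in NMP/0.9% NaCl 30:70. The p.o. dose was 5 mg/kg in NMP/HPMC/diisooctyl sulfosuccinate 10:90. Blood was taken into K2EDTA from 0.083 (i.v.) or 0.25 h to 24 h. Plasma was assayed by LC-MS/MS and analysed non-compartmentally.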

CYP3A4 = CYP3A4 (Homo sapiens, UniProt P08684); experiment: Inhibition of CYP3A4 (unknown origin) at 10 uM relative to control; assay type: ADME
[10] = biological target: Voltage-gated inwardly rectifying potassium channel KCNH2 (Homo sapiens, UniProt Q12809); experiment: Inhibition of human ERG expressed in CHO cells by automated patch clamp method; assay type: toxicity, cell-based
[11] = Phototoxicity in mouse 3T3 cells; assay type: toxicity, cell-based; details: nih3t3
[12] = Drug concentration in mouse CSF at 30 mg/kg, ip measured after 4 hrs; assay type: ADME, organism-based, Cerebrospinal fluid; details: read-out: Ct
[13] = Average drug concentration in mouse plasma at 30 mg/kg, ip measured after 2 hrs; assay type: ADME, organism-based; details: read-out: Cave
How it was run: (§2)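 In a time course, mice were injected i.p. with 30 mg/kg in NaCl/DMSO/Tween 80 (80/10/10). Average plasma levels were determined at the stated time points over 24 h.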

[14] = Average drug concentration in mouse plasma at 30 mg/kg, ip measured after 16 hrs; assay type: ADME, organism-based; details: in vivo; how it was run: as §2
Monoglyceride lipase = biological target: T1, Monoglyceride lipase (Mus musculus, UniProt O35678); experiment: Inhibition of mouse MAGL using native substrate by Rapidfire MS assay
T1 sequence (O35678 whole entry): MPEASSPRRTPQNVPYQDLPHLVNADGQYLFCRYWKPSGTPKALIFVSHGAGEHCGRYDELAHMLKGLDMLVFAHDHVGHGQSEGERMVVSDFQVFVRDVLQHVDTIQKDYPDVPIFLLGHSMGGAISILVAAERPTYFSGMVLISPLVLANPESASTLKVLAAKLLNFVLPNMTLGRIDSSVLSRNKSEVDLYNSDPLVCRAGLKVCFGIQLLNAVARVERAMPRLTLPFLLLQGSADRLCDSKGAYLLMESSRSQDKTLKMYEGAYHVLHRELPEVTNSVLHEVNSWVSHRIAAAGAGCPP

[15] = Inhibition of Cynomolgus monkey MAGL using native substrate by Rapidfire MS assay
[16] = biological target: T2, Monoglyceride lipase (Homo sapiens) (UniProt Q99685); experiment: Binding affinity to human MAGL assessed as dissociation rate constant by SPR analysis
T2 sequence (whole entry): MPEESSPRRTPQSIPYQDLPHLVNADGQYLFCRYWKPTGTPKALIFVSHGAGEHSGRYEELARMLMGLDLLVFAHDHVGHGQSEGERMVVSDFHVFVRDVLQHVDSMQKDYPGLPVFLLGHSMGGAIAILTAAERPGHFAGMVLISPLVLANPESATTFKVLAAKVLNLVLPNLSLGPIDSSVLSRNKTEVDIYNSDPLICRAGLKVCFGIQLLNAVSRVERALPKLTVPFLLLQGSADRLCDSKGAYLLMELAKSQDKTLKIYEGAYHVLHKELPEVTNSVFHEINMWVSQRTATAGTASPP
How it was run: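 Human or rat MAGL was immobilized by amine coupling without ethanolamine quenching. Runs were done at 18 °C in 10 mM HEPES, 150 mM NaCl, 0.05% P20, 50 µM EDTA, pH 7.4, with 1% DMSO. Single-cycle kinetics used five concentrations, top 1 µM in 2-fold steps, at 30 µL/min, giving kon, koff and Kd.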

Homo sapiens = organism: Homo sapiens; experiment: Inhibition of serotonin transporter (unknown origin) at 10 uM relative to control
How it was run: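 Cerep panel of 50 off-targets, percent inhibition at 10 µM.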

Mus musculus [17] = organism: Mus musculus; experiment: Inhibition of DAGL in mouse brain lysates at 10 uM by ABPP assay; assay type: subcellular
How it was run: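 Gel-based activity-based protein profiling of hydrolases, with the inhibitor at 10 µM.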

LLC-PK1 = experiment: Substrate activity at human P-gp expressed in LLC-PK1 cells assessed as efflux ratio incubated for 3 hrs; assay type: cell-based
How it was run: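 LLC-PK1 porcine kidney cells transfected with human or mouse P-gp, grown as polarized monolayers on filter plates. Compound is dosed apically or basolaterally and transport followed 3 h at 37 °C. Efflux ratio comes from unidirectional Papp; 1 µM zosuquidar defines permeability without P-gp.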

Mus musculus [18] = experiment: Upregulation of brain 2-AG level in mouse at 30 mg/kg, ip measured after 8 to 24 hrs; assay type: functional, organism-based; details: time 8-24 hrs
How it was run: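 Male-unspecified mice received a single i.p. dose of 30 mg/kg. The vehicle was NaCl/DMSO/TW80 (80/10/10): the drug was dissolved in equal parts DMSO and TW80, then diluted with 8 parts normal saline. Brain 2-AG levels were followed over 24 h after dosing and measured by LC/MS in brain extracts.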

Mus musculus [19] = experiment: Antiinflammatory activity in LPS-induced CD-1 mouse neuroinflammation model assessed as decrease in peripheral tissue LCN2 mRNA expression at 30 mg/kg, ip measured after 6 hrs by qRT-PCR analysis; assay type: functional, organism-based
How it was run: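 CD-1 mice were dosed with NaCl + vehicle, LPS (5 mg/kg) + vehicle, or LPS + inhibitor at 30 mg/kg i.p. (vehicle NaCl/DMSO/Tween 80, 80/10/10). They were sacrificed 6 h post-compound. LCN2 and IL1b mRNA in peripheral tissue were measured by droplet digital qRT-PCR.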

Sequence of Voltage-gated inwardly rectifying potassium channel KCNH2 (Q12809 whole entry): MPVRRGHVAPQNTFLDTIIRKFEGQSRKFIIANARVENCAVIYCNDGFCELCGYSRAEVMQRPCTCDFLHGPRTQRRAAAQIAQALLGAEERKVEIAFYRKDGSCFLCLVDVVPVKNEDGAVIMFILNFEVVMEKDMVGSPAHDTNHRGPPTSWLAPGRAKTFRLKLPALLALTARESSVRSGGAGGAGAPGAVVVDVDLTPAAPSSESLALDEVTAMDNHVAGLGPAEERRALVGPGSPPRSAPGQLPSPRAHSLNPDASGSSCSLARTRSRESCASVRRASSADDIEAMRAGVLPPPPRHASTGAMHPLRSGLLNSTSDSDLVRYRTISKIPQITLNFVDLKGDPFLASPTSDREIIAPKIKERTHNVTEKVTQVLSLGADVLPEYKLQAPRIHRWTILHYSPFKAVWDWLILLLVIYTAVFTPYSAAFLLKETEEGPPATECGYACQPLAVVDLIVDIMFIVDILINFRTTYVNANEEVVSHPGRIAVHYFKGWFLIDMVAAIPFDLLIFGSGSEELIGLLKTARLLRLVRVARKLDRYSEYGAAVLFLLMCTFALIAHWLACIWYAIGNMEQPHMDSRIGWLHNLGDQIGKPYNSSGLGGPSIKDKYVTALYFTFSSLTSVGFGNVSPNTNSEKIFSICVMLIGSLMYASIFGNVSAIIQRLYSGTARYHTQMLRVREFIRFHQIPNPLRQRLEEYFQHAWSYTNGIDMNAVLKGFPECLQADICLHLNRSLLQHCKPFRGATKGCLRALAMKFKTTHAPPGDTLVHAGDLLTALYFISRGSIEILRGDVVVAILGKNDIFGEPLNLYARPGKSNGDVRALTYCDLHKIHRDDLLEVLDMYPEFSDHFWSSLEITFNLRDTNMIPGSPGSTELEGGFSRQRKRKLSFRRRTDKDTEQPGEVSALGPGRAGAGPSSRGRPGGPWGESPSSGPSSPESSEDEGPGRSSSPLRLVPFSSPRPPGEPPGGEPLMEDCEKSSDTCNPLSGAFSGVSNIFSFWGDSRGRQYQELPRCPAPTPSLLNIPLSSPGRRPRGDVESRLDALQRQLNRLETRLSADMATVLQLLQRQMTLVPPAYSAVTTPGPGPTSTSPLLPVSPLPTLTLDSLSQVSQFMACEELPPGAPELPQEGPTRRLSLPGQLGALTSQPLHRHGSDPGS
Sequence of CYP3A4 (P08684 whole entry): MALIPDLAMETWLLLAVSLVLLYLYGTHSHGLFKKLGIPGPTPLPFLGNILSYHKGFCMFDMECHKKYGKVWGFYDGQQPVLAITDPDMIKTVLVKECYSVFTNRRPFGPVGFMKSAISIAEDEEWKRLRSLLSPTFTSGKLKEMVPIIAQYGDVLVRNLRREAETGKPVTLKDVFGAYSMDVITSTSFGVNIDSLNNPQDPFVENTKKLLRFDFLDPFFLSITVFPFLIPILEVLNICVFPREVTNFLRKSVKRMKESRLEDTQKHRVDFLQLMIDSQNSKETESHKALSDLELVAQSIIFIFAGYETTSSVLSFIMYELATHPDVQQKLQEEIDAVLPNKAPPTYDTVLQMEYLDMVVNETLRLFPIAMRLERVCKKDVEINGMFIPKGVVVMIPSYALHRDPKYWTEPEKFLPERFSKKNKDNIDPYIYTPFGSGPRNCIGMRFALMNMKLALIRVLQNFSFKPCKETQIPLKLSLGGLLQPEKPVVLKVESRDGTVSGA

For `O=C1CO[C@H]2CCN(C(=O)N3CCC(Cc4ccc(C(F)(F)F)cc4)CC3)C[C@H]2N1` [listing 1 of 2 here], the fraction unbound at 5 h [1] was 0.043, the Stability [2] was “Stable” and the microsomal CLint [3] was 11 µL/min/mg. For the same compound, the hepatocyte CLint [4] was 1.9 µL/min/1e6 cells, the fraction unbound [5] was 0.043 and the fraction unbound [6] was 0.047. The fraction unbound [7] was 0.032, the Tmax [8] was 6 h and the AUC(0-t) at 24 h [9] was 19100 ng·h/mL. The inhibition at 10 µM (CYP3A4) was -195%, the IC50 [10] was 7700 nM and the Activity [11] was “Non-Toxic”. The concentration at 4 h [12] was 455 nM, the concentration at 2 h [13] was 42000 nM and the Cave [14] was 2955 nM. The IC50 (Monoglyceride lipase) was 91 nM and the IC50 [15] was 16 nM.
For `O=C1CO[C@H]2CCN(C(=O)N3CCC(Cc4ccc(C(F)(F)F)cc4)CC3)C[C@H]2N1` [listing 2 of 2 here], the K [16] was 7.5 10^-3/s, the inhibition (Homo sapiens) was 57% and the inhibition (Mus musculus [17]) was “inactive”. For the same compound, the Ratio (LLC-PK1) was 2.4, the Activity (Mus musculus [18]) was “inactive” and the Activity (Mus musculus [19]) was “inactive”.
